This passage reports IC50 results from ChEMBL document CHEMBL1132358, “Virtual combinatorial syntheses and computational screening of new potential anti-herpes compounds” (J Med Chem, 1999).

By IC50 is commonly meant the concentration at which inhibition is half-maximal. High values mean weaker potency in that assay, low ones greater potency in that assay.

Molecules are shown by their SMILES.

The test system of one assay is Vero. As to the kind of experiment: Anti-Herpes simplex virus type-1 activity in vero cells using plaque inhibition assay. The class given is functional, cell-based, Chlorocebus sabaeus. The note with it: Chlorocebus sabaeus, Vero. The gist of the method: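 Plaque-reduction assay with HSV-1 McIntyre strain (titrated suspension) on confluent Vero monolayers. Cells infected with 100 PFU in MEM and adsorbed 2 h at 37 °C. Inoculum then replaced with MEM containing 0.2% γ-globulin plus serial concentrations of compound. Untreated infected wells served as CPE controls; CPE completed 1–2 days post-infection. Result given as IC50.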
In turn, `O=C(O)C1=C(C(=O)Oc2ccc(F)c(F)c2F)CCC1` returned a 50% inhibitory concentration (IC50) of 1800 nM. Still for that read-out and setting: the value for `Cc1noc(C)c1[N+](=O)[O-]` was 900 nM; that for `O=C(O)C1=C(C(=O)Nc2ccc(F)c(F)c2F)CCC1` was 900 nM; that for `O=C(O)C1=C(C(=O)Nc2c(F)cccc2F)CCC1` was 900 nM. Same read-out and setting: the value for `O=C1NC(=O)C([N+](=O)[O-])C(=O)N1` was 1700 nM. Same read-out and setting: the value for `O=C(O)C1=C(C(=O)Oc2ccc(F)cc2F)CCC1` was 1400 nM. The compound `O=C(O)C1=C(C(=O)Nc2cccc(F)c2F)CCC1` gave an IC50 of 900 nM. On the same count and under the same terms, the value for `Cc1cc(=O)oc2cc(OCC(=O)O)ccc12` was 70 nM. Still for that read-out and setting: the value for `O=C(O)c1n[nH]nc1C(=O)O` was 5000 nM. On the same count and under the same terms, the figure for `O=C(CN1CCNCC1)N1CCCC1` is 600 nM; for `Cc1cn([C@@H]2O[C@H](CO)[C@@H](O)[C@H]2O)c(=O)nc1N` it is 60 nM; for `Nc1nc(N)c2nc(CO)cnc2n1` it is 160 nM.

`O=C(O)CCCCC(=O)O` [ADIPIC ACID] gave a half-inhibitory concentration (IC50) of 400 nM. For the compound `Nc1ncnc2c1ncn2[C@@H]1O[C@H](CO)C[C@H]1O` [CORDYCEPIN], the IC50 was determined as 500 nM. Still for that read-out and setting: the figure for `O=c1ccn([C@H]2C[C@H](O)[C@@H](CO)O2)c(=O)[nH]1` [DEOXYURIDINE] is 2200 nM.

`Cc1cn([C@H]2C[C@H](O)[C@@H](CO)O2)c(=O)[nH]c1=O` [DOXRIBTIMINE]: the IC50 is 400 nM.

In turn, `O=c1[nH]cnc2c1ncn2[C@@H]1O[C@H](CO)[C@@H](O)[C@H]1O` [INOSINE] showed an IC50 of 230 nM. The compound `OC[C@H]1O[C@@H](n2cnc3cncnc32)[C@H](O)[C@@H]1O` [NEBULARINE] gave an IC50 of 600 nM. The same measure, in the same setting: the value for `O=C1CN(/N=C/c2ccc([N+](=O)[O-])o2)C(=O)N1` [NITROFURANTOIN] was 900 nM; that for `O=C(O)CCC(=O)O` [SUCCINIC ACID] was 1300 nM.

Still in this assay, the particulars now being: vero.
`Cc1cn([C@H]2C[C@H](O)[C@@H](CO)O2)c(=O)[nH]c1=O` [DOXRIBTIMINE] returned an IC50 of 300 nM.
